The labels stand for the following.
B1: tRNA (parent)
chain: GUUCCGUUGGCGUAAUGGUAACGCGUCUCCCUCCUAAGGAGAAGACUGCGGGUUCGAGUCCCGUACGGAACG

Variants at the floor of the assay were thinned out.

The source of these data is the RNAGym collection of RNA variant scans (doi:10.1126/science.aae0568).

The variants in this data set derive from B1. Description: yeast fitness relative to wild type (ratio to wild type); higher = fitter; tRNA-Arg(CCU), competitive growth, 37 C, YPD. The essentials: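 The tRNA-Arg(CCU) gene variants were made by chemical synthesis with a 3% per-site mutation rate at 69 sites and inserted at the native genomic locus of Saccharomyces cerevisiae. After pooling, the strains were competed in YPD at 37°C for 24 hours in six parallel replicates. Gene amplicons from the start population and each end population were read by 100-nucleotide paired-end sequencing, and Darwinian fitness relative to wild type was taken from genotype frequency changes. Genotypes needed ≥ 100 starting reads, and estimates < 0.5 were set to 0.5.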
As for GAUCCGUUGGAGUGAUGGUAACGCGUCUUCCUCCUAAGGAGAAGACUGCGGGUUCGAGUCCCGUACGUAACG, the yeast fitness worked out at 0.564.
As to GAUGCGUUGGCGUAAUGGUAACGCGUCUCCCUCCUAAGGAGAAGACUGCGGGUUAGAGUCGCGUACGGAACG, the yeast fitness was not above 0.5.
With GAUCCGUUGGCGUAAUGGUAACGCGUCUCCCUCCUAUGGAGAAGACUGCGGGAUCGAGUCCUGUACGGAACG the figure was not above 0.5; with GAUCCGUUGGCGUAAUGGUAACGCGUCUCCCUCCUAAGGGGAUGCCUGCGGGUUCGGGUCCCGUCCGGAACG, not above 0.5.
With GAUCCGUUGGCGUAAUGGUAACGCGUCUCCCUCCUAAGGAGAAGACUGCGGGUUCGUGUCCCGUACGCAACG the figure was not above 0.5.
Turning to GAUCAGUUGGCGUAAUGGUAACGCGUCUCCAUCCUAAGGAGAGGCCUGCGGGUUCGAGUCCCGUACGGAACG, the yeast fitness was not above 0.5.
With GAUCUGUUGGCGUAAUGGUAACGCGUCUCCCUCCUAAGGAGAAGACUGCGGGUUCGAGUCCCGUUCGGUACG the figure was 0.614.
With GAUCCGUUGGGGUAAUGGUAACGCGUGUCCCUCCUAAGGAGAAGACUGCGGGUACGAGUCCCGUACGGAACG the figure was not above 0.5; with GAUUCGUUGGCGUAAUGGUAACGCGUCUCCCUCCUAAGGAGAAGACUGCGGGUUCGAGUCCCGUACGGUACG, 0.787.
Take GAUCCGUUGGCGUAAUGGUAACGCGUCUCCCUCCUAAGGAGAAGACUGCGGGUUCGAGUCCCGUACGGUACG: the yeast fitness is 0.874.
In the case of GAUCCGUUGGCGUAAUGGUAACGCGUCUCCCUCCUAAGGAGAAGACUGCGGGUUCGAGUCCCGUACGGCACG it was 0.959.
With GAUCCGUUGGGGUAAUGGUAACGCGUCUCCCUCCUAAGGAGAAGACUGCGGGUUCGUGUCCCGUAUGGAACG the figure was 0.588; with GAUCCGUUGGGGUAAUGGUAACGCGUCUCCGUCCUAAGGAGAAGACUGCGGGUUCGAGUCCCGUACGGAACG, 0.6.
Consider GAUACGUUGGCGCAAUGGUAACGCGUCUCCAUCCUAAGGAGAAGACUGGGGGUUCGGGUCCCGUACGGAACG, for which the yeast fitness was not above 0.5.
In the case of GAUCCGUUGGCGUAAUGGUAACGCGUCUCCCUCCUAAGGGGAAGACUGCGGGUUCGAGUCCCGUACGGUACG it was 0.553; in that of GAUACGUUGGCGUAAUGGUAACGCGCCUCCUUCCUAAAGAGAAGACUGCGGGUUCGAGUCCCGUACGGAACG, not above 0.5.
With GAUCCGUUGGCGUAAUGGUAACGCGUCUCCCUCCUAAGGUGAAGACUCCGGGUUCGAGUCCCGUACGGAACG the figure was not above 0.5.
For GAUCCGUUGGCGUAAUGGUAACGCGUCUCCCUCCUGAGGAGAAGACUGCGGGUUCGAGUCCCGUACGGAACG, the yeast fitness was 0.985.
In the case of GAUCGGUUGGCGUAAUGGUAACGUGUCUCGCUCCUAAGGAGAAGACUGCGGGUUCGAGUCCCGUACGAAACG it was not above 0.5; in that of GAUCGGUUGGCGUAAUGGUAACGCGUCUCCCUCCUAAGGAGAAGACUGCGGGUUCGAGUCCCGAACGGAACG, not above 0.5.
As for GAUCAGUUCGCGUAACGGUAACGCCUCUCCCUCCUAAGGAGAAGACUGCGGGUUCGAGUCCCGUACGCAACG, the yeast fitness was found to be 0.586.
With GAUCUGUUGGCGUAAUGGUAACGCGUCUCCAUCCUAAGGAGAAGACUGCGGGUUCGAGUCCUGUACGGAACG the figure was not above 0.5; with GAUCAGUUGGCGUAAUGGUAACGCGUCUCCCUCCUAAGGAACAGACUGCCGGUUCGAGUCCCGUACGGAGCG, not above 0.5; with GAUCGGUUGGCGUAAUCGUAACGCGUCUCCCUCCUAAGGAGAAGACUGCGGGUUCCGGUCCCGUACGUAACG, 0.558.
With GAUCCGUUGGGGUAAUGGUAACGCGUCUCACUCCUAAGGAGAAUACUGCGGGUUCGGGUCCCGUACGGAACG the figure was not above 0.5.
In the case of GAUCUGUUGGCGUAAUGGUAACGCGUCUCCCUCCUAAGGAGAAGACUGCGGGUUCGAGUCCCGUACGGAACG it was 0.906.
As for GAUCGGUUGGCGUAAUGGUAACGCGUCUCCCUCCUAAGGAGAAGACUGCGGGUUCGAGUCCCGUACGGAACG, the yeast fitness was 0.728.
With GAUCAGUUGGCGUAAUGGUAACGCGUCUCCCUCCUAAGGAGAAGACUCCGGGUUGGAGUCCCGUAAGGAACG the figure was not above 0.5; with GAUCAGUUGGCGUAACGGUAACGCGUCUCACUCCUAAGGAGAAGACUGCGGGUUCGAGUCCCGUACGGAACG, not above 0.5.
In the case of GAUCAGUUGGCGUAAUGGUACCGCGUCUCCCUCCUAAGGAGAAGACUGCGGGUUCGAGUCCCGUACGGAACG it was not above 0.5; in that of GAUCGGUUGGCGUAAUGGUAACGCGUCUCCCUCCUAAGGAAAUGACUGCGGGUGCGUGUCCCGUACGGAACG, not above 0.5.
With GAUCCGUUGGCGUAAUGGUAACGCGUCUCCCUCCUAAGGAGAAGACUGCGGGUUCGUGUCCCGUACGGAACG the figure was 0.663; with GAUCAGUUGGCGUAAUGGUAACGCGUCUCCCUCCUAAGGAGAAGACUGCGGGUUCGAGUCCCGGAUGGAACG, not above 0.5; with GAUCUGUUGGCGUAAUGGUAACGCGUCUGCCUCCUAUGGAGAAGACUGCGGGUUCGAGUCCCGUGCGGAACG, not above 0.5.
As to GAUCAGUUGGCGUAAUGGUAACGCGUCUCCCUCCUAAGGAGAAGACUGCGGGUUCGAGUCCCGUAUGGAACG, the yeast fitness is not above 0.5.
In the case of GAUCCGUUGGCGUAAUGGUAACGCGUCUCCCUCCUAAGGAGAAGACUGCGGGUUCGAGUCCCGUACGGAGCG it was 0.979; in that of GAUCCGUUGGCGUAAUGGUAACGCGUCUCCCUCCUAAGGAGAAGACUGCGGGUUCGAGUCCCGUACGGAUCG, 1.06; in that of GAUCUGUUGGCGUAAUGGUAACGCGUCUCCCUCCUAAGGAGGAGAGUGCGGGUUCCAGUCACGUACGGAACG, not above 0.5.
For the variant GAUUCGUUGGCGUAAUGGUAACGCGUCUCCCUCCUAAGGAGAAGACUGCGGGUUCGAGUCCCGUACGGAACG, the yeast fitness was found to be 0.965.
For the variant GAUCCGUUGGCGUAAUGGUAACGCGUCUCCCUCCUAUGGAGAAGACUGCGGGUUCGAGUCCCGUACGGAACG, the yeast fitness is 0.689.
In the case of GAUCCGUUGGCGUAAUGGUAACGCGUCUCCCUCCUACGGAGAAGACUGCGGGUUCGAGUCCCGUACGGAACG it was 0.833.
In the case of GAUACGUUGGCGCAAUGGUAACGCGUCUCCCUCCUAAGGAGGAGACUGCGGGUUGGAGUCCCGUACAGAACG it was not above 0.5; in that of GAUCCGUUGGUGUAAUGGUAACGCGUCUCCCUCCUAAGGAGAAGACUGCGGGUUCGAGUCCCGUACGGUACG, 0.648; in that of GAUGCGUUGGCGUAAUGGUAACGCGUCUCCCUCCUAAGGAGAAGACUGCGGGUUAGAGUCCCGUACGGAACG, 0.57.
Turning to GAUCCGUUGGCGUAAUGGUAACGCGUCUCCCUCCUAAGGAGAAGGCUGCGGGUUCGAGUCCCGUACGGAACG, the yeast fitness turned out to be 1.09.
In the case of GAUCCGUUGGCGUAAUGGUAACGCGUCUCCCUCCUAAGGAGAAGUCUGCGGGUUCGAGUCCCGUACGGAACG it was 0.863; in that of GAUCCGUUGGCGUAAUGGUAACGCGUCUCCCUCCUAAGGAGAUGACUGCGGGUUCGCGUCUCGUACGGAACG, 0.578.
In the case of GAUCGGUUGGCGUAAUGGUAACGCGUCUCCCUCCUAAGGGGAAGACUGCGGGUUCGAGUCCCGUACGGAACG it was 0.564; in that of GAUUCGUGGGCGUAAUGGUAACGCGUCUCCAUCCUAAGGAGAACACUGCGGGUUCGAGUCCCGUGCGGAACG, not above 0.5; in that of GAUCCGUUGGCGUAAUGGUAACGCGUCUCCCUCCUAAGGAGUAGACUGCGGGUUCGAGUCCCGUACCGAACG, not above 0.5.
In the case of GAUCCGUUGGGGUAAUGGCAACGCGUCUCCCUCCUAAGGAGAAGACUGCGGGUUCGAGUCCCGUACGGAACG it was not above 0.5; in that of GAUCCGUUGGGGUAAUGGUAACGCGUCUCCCUCCGAAGGAGAAGACAACGGGUUCGAGUCCCGUUCGGAACG, not above 0.5.
Take GAUACGUUGGCGUAAUGGUAACGCGUCUCCCUCCUAAGGAGAAGAGUGCGGAUUCGAGUCCCGUACGGAACG: the yeast fitness was not above 0.5.
With GAUCUGUUGGCGUAAUGGUAACGCGUCUCCCUCCUAAGGAGAAGACUGCGGGUUCGAGUCCCGUAUGGAACG the figure was 0.661.
In the case of GAUCUGUUGGCGUAAUGGUAACGCGUCUCCCUCCUAAGCAGAAGACUGCGGGUUCGAGUACCGUACGGAACG it was 0.541; in that of GAUCCGUUGGCGUAAUGGUAACGCGUCUCCCUCCUAAGGAGAAGACUGCGGGUUCGAGUCCCGUCCGGAACG, 0.848; in that of GAUCCGUUGGAGUAAUGGUAACGCGUCUCCCUCCUAAGGAGAAGAUUGUGGGUUCGAGUCCCGUACGGAACG, not above 0.5.
In the case of GAUCAGUUGGCGUAAUGGUAACGCGUCUCCCUCCUAAGGAGAAGACUGCGGCUUCGAGUCCCGUACGGAACG it was not above 0.5; in that of GAUCCGUUGGGGUAAUGGUAACGCGUCUCCUUCCUGAGGAGAAGACUGCGGGUUCGAGUCCCGUACGGAACG, 0.646.
For the variant GAUCUAUUGGCGUAAUGGUAACGCGUCUCCCUCCUAAGCAGAAGACUGCGGGUUCGAGUACCGUACGGAACG, the yeast fitness is not above 0.5.
With GAUCCGUUGGCGUAAUGGUAACGCGUCUCCCUCCUAAGGAGACGACUGCGGGUUCGAGUCUCGUACGGAACG the figure was 0.572.
With GAUCCGUUGGCGUAAUGGUAACGCGUCUCCCUCCUAAGGAGACGACUGUGGGUUCGAGUCCCGUACGGAACG the figure was 0.602; with GAUCGGUUGGCGUAAUGGUAACGCGUCUCCCUCCUAAGGAGAAGACUGCGGGUUCGAGUCCCCUACCGUACG, not above 0.5; with GAUCAGUUGGCGUAAUGGUAAGGUGUCUCCCUCCUAAGGAGAAGACUGCCGGUUCGAGUCCCGUACGGAACG, not above 0.5.
In the case of GAUCCGUUGGGGUAAUGGUAACGCGUCUCCCUCUUAAGGAGUAGACUGGGGGUUCGAGUCCCGUACGGAACG it was 0.788.
In the case of GAUCCGUUGGAGUAAUGGUAACGCGUCUCCCUCCUAACGAGAAGACUGCGGGUUCGAGUACCGUAUGGAACG, the yeast fitness was not above 0.5.
As to GAUCGGUUGGCGUAAUGGUAACGCGUCUCCCUCCUAACGAGAAGACUGCGGGUUCGAGUCCCGUACGGAACG, the yeast fitness is not above 0.5.
With GAUCUGUUGGCGUAAUGGUAACGCGUCUCCCUCCUAAAGAGAAGACUGCGGGUUAGAGUCCCGUACGGAACG the figure was not above 0.5; with GAUCCGUUGGGGUAAUGGUAACGCGUCUCCCUCGUAAGGAGAAGACUGCGGGUUCGAGUCCCGGACGGAACG, not above 0.5; with GAUUCGUGGGCGUAAUGGUAACGCGUCUCCCUCCUAAGGAGAAGACUGCGGGUUGGAGUCCCGUACGGAACG, 0.513.
Regarding GAUCAGUUGGCGUAAUGGUAACGCGUCUCCCUCCUAAGGAGAAGACUGCGGGUUCGAGUCCCGUACGCAACG, the yeast fitness was not above 0.5.
With GAUCUGUUGGUGUUAUAGUACCGCGUCUCCCUCCUAACGAGAAGACUGAGGGUUCGAGUCCCGUACGGAACG the figure was not above 0.5; with GAUCCGUUGGGGUAAUGGUAGCGCGUCUCCCUCCUAAGGAGAAGACUGCGGGUUCGAGUCCCGUUCGGAACG, not above 0.5.
In the case of GAUUCGUUGGCGUAAUGGUAACGCGUCACUCUCCUAAGGAGAAGACUGCGGGUUCGAGUCCCGUACGGAACG it was 0.56; in that of GAUCCGUUGGGGUAAUGGUAACGCGUCUCCCUCCUAAGGAGUAGACUGCGGGUUCGAGUCCCGUACGGAACG, not above 0.5.
